Experimental data as given in ChEMBL document CHEMBL1140348, “5'-Homoneplanocin A inhibits hepatitis B and hepatitis C” (J Med Chem, 2005).

How the values were obtained:
Hepatitis B virus [1] = assay: (§1) Effective concentrations at which […] depression of extracellular virion DNA (HBV) was observed in 2.2.15 Cells; type: functional; details: HepG2 2.2.15
How it was run: (§2)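 Confluent 2.2.15 cells in RPMI1640 with 2% FBS got nine daily doses, with medium and compound refreshed daily; six cultures per concentration on two plates. HBV DNA was quantified by blot hybridization 24 h after the last dose. EC50 and EC90 are the 2-fold and 10-fold depression versus untreated cultures, from linear regression over two to four experiments.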

[2] = Cytotoxic concentration against HBV replication in 2.2.15 cell culture; type: cell-based, HepG2 2.2.15; details: hepatitis b virus, 2.2.15 cells
How it was run: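 Confluent 2.2.15 cells in RPMI1640 with 2% FBS received nine consecutive daily doses, with medium and compound renewed daily. Toxicity was read 24 h after the last dose as neutral red uptake (A510), with three cultures per concentration on plates seeded in parallel from the same cell stock. CC50 is the 2-fold depression of dye uptake versus untreated cultures, from linear regression.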

Hepatitis B virus [3] = assay: Selectivity index of intracellular intermediates as the ratio of CC50 and EC90; type: functional
How it was run: (§3)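 The 2.2.15 HBV assay used nine daily doses. HBV DNA was measured by blot hybridization and toxicity by neutral red uptake, both 24 h after the last dose. The index is CC50/EC90, where EC90 is the 10-fold HBV DNA depression and CC50 the 2-fold dye-uptake depression versus untreated cultures.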

Hepatitis B virus [4] = assay: as §1; type: functional, organism-based; details: HepG2 2.2.15
How it was run: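 Confluent 2.2.15 cells in RPMI1640 with 2% FBS, given nine consecutive daily doses with daily medium change, six cultures per concentration on two plates. HBV DNA measured by quantitative blot hybridization 24 h after last dose. EC is the concentration giving 2-fold (EC50) or 10-fold (EC90) depression vs untreated, by linear regression, 2–4 experiments.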

Hepatitis B virus [5] = assay: Effective concentrations at which 10-fold depression of intracellular intermediates of HBV DNA was observed in 2.2.15 Cells; type: functional; details: HepG2 2.2.15; how it was run: as §2
Hepatitis B virus [6] = assay: Selectivity index of virion as the ratio of CC50 and EC90; type: functional; how it was run: as §3
Hepatitis C virus [7] = assay: Effective concentrations at which 10-fold depression of HCV RNA was observed in AVA5 cells (Huh 7 cells with subgenomic HCV replicon BB7I; type: functional, Hepacivirus hominis
How it was run: (§4)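 AVA5 cells (Huh7 carrying subgenomic HCV replicon BB7), grown 3 days with G418, then treated without G418 for 3 consecutive days while rapidly dividing, 3 cultures per concentration, fresh compound daily. HCV RNA measured by quantitative blot hybridization 24 h after last dose. EC90 is the concentration giving 10-fold HCV RNA depression vs untreated, by linear regression.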

[8] = Cytotoxic concentration against HCV replication in AVA5 cell culture; type: cell-based; details: AVA5 cells
How it was run: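 AVA5 replicon cells given compound daily for 3 days, without G418. Neutral red uptake (A510) read 24 h after last treatment. CC50 is the concentration giving 2-fold lower dye uptake vs untreated cultures, by linear regression on combined data from all treated cultures.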

Hepatitis C virus [9] = assay: Selectivity index as the ratio of CC50 and EC50; type: functional, Hepacivirus hominis
How it was run: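 AVA5 cells (Huh7 carrying the BB7 subgenomic HCV replicon) were grown 3 days with G418, which was then withdrawn. Rapidly dividing cultures, three per concentration, were treated for 3 consecutive days with daily medium renewal. HCV RNA was measured by blot hybridization 24 h after the last dose, with neutral red uptake for toxicity. SI is CC50/EC50, each at 2-fold depression versus untreated cultures.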

Hepatitis B virus [10] = assay: Cytotoxic concentration against […] replication in 2.2.15 cell culture; type: functional; details: HepG2 2.2.15
Hepatitis C virus [11] = assay: Effective concentrations at which 2-fold depression of HCV RNA was observed in AVA5 cells (Huh 7 cells with subgenomic HCV replicon BB7); type: functional, organism-based, Hepacivirus hominis
How it was run: as §4, with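 “EC50” for “EC90”, “2-fold” for “10-fold”, “regression on all treated cultures.” for “regression.”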

Structure (SMILES) | EC90 (Hepatitis B virus [1]) | CC50 [2] | SI (Hepatitis B virus [3]) | EC50 (Hepatitis B virus [4]) | EC90 (Hepatitis B virus [5]) | SI (Hepatitis B virus [6]) | EC90 (Hepatitis C virus [7]) | CC50 [8] | SI (Hepatitis C virus [9]) | CC50 (Hepatitis B virus [10]) | EC50 (Hepatitis C virus [11])
Nc1ccn([C@@H]2CS[C@H](CO)O2)c(=O)n1 (single isomer, unassigned) [LAMIVUDINE] | 0.17 µM | 2680 µM | 3877 | 0.06 µM | 0.69 µM | 11630 |  |  |  |  | 
Nc1ncnc2c1ncn2[C@@H]1C=C(CCO)[C@@H](O)[C@H]1O | 7.7 µM |  | 45 | 0.53 µM | 27 µM | 158 | 31 µM | 216 µM | 30 | 1210 µM | 7.3 µM
NC(=O)c1ncn([C@@H]2O[C@H](CO)[C@@H](O)[C@H]2O)n1 [RIBAVIRIN] |  |  |  |  |  |  | > 100 µM | 71 µM |  |  | > 100 µM
